Results on 32 molecules are retold here after ChEMBL document CHEMBL1165845, “Synthesis and biological evaluation of analogues of a novel inhibitor of beta-amyloid secretion” (J Med Chem, 2010).

Holding throughout (format): cell-based
Common to all, as to set-up: scale not given: the % may be the effect or the level left

In data set [1] the test system is H4. Briefly: Cytotoxicity against human H4 cells expressing wild type betaAPP695 assessed as decrease in cell protein at 30 uM after 24 hrs. The following applies: h4, 24 h. Put shortly: (§1)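 Serum-starved H4βAPP695wt cells are treated for 24 h with drug in DMSO (0.02% DMSO vehicle control). Total Aβ in conditioned medium is measured by sandwich ELISA with 6E10 capture and 4G8 detection, normalized to lysate protein by BCA. Cytotoxicity is read as total cell protein. Quadruplicate wells in 1-4 independent experiments give the % decrease versus vehicle.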

Data set [2] relates to H4. Briefly: Cytotoxicity against human H4 cells expressing wild type betaAPP695 assessed as decrease in cell protein at 10 uM after 24 hrs. Conditions: h4, 24 h. Put shortly:
as §1

Data set [3] has as its system H4. The data set can be described thus: Induction of alpha-secretase-mediated reduction in amyloid beta secretion in human H4 cells expressing wild type betaAPP695 at 30 uM after 24 hrs […] relative to control. The procedure, abridged: as §1
For data set [4], the system named is H4. Briefly: Induction of alpha-secretase-mediated reduction in amyloid beta secretion in human H4 cells expressing wild type betaAPP695 at 10 uM after 24 hrs […] relative to control. The procedure, abridged: as §1

Regarding `Clc1cccc(CSCCNCc2c(Cl)cccc2Cl)c1`, the Activity was 6.6% in data set [1], -3.6% in data set [2], 45.6% in data set [3] and 45.2% in data set [4].

Consider `O=C(NCC[S+]([O-])Cc1cccc(Cl)c1)c1c(Cl)cccc1Cl` (stereo not given), for which the Activity in data set [1] is 7.3%; in data set [2] it was -4.9%; in data set [3], -16.5%; in data set [4] it was 4%.

`O=C(NCCOCc1ccccc1)c1ccccc1Cl`: in data set [4], the Activity turned out to be 10.3%.

In the case of `O=C(NCCSCc1ccc(Cl)cc1Cl)c1ccc(Cl)cc1Cl`, in data set [4], the Activity worked out at 39.8%.

Turning to `O=C(O)c1cccc(CSCCNC(=O)c2c(Cl)cccc2Cl)c1`, the Activity was 3.2% in data set [1], 7.1% in data set [2], -3.8% in data set [3] and -11.4% in data set [4].

As for `O=C(NCCSCc1cccc(F)c1)c1c(Cl)cccc1Cl`, the Activity amounted to 3.7% in data set [1], 2.6% in data set [2], 36.1% in data set [3] and 10.2% in data set [4].

Consider `O=C(NC1CC1)c1cccc(CSCCNC(=O)c2c(Cl)cccc2Cl)c1`, for which the Activity in data set [1] was -1%; in data set [2], 0%; in data set [3] it was 11%; in data set [4], 1.9%.

For the molecule `O=C(CSCc1c(F)cccc1Cl)NCc1ccccc1Cl`, in data set [4], the Activity was determined as 47.8%.

As for `O=C(NCCSCc1cccc(Cl)c1)c1c(Br)cccc1Br`, the Activity in data set [1] stood at 20.8%; in data set [2], 6.7%; in data set [3], 83.4%; in data set [4] it was 74.2%.

For `Cc1cccc(C)c1C(=O)NCCSCc1cccc(Cl)c1`, the Activity in data set [1] was -9.4%; in data set [2], 0.9%; in data set [3], 51.6%; in data set [4], 29.5%.

As to `COCCCNC(=O)c1c(Cl)cccc1Cl`, in data set [4], the Activity is 6.9%.

Take `O=C(NCCSCc1ccccc1Cl)c1ccccc1Cl`: the Activity in data set [4] stood at 4%.

On to `O=C(NCCCCNC(=O)c1ccccc1Br)c1ccccc1Br`, for which, in data set [4], the Activity was 7.9%.

On to `Oc1c(Cl)cc(Cl)cc1/C=N/CCSCc1ccccc1Cl`, for which the Activity in data set [4] turned out to be 5.3%.

Turning to `O=C(NCCS(=O)(=O)Cc1ccc(F)cc1)c1c(F)cccc1Cl`, the Activity in data set [4] was 39.2%.

`O=C(NCCNC(=O)c1c(Cl)cccc1Cl)c1c(Cl)cccc1Cl`: the Activity in data set [4] turned out to be 7.6%.

For the molecule `N/C(=N\O)c1cccc(CSCCNC(=O)c2c(Cl)cccc2Cl)c1`, the Activity in data set [3] is 1.6%; in data set [4], -1.5%.

Turning to `O=C(NCCSCc1cccc(Cl)c1)c1ccccc1Cl`, the Activity in data set [4] amounted to 4.7%.

Take `N=C(NO)c1cccc(CSCCNC(=O)c2c(Cl)cccc2Cl)c1`: the values for the Activity in data set [1] and in data set [2] were 5.9% and 9.2%, respectively.

Regarding `O=C(NCCNC(=O)c1ccccc1F)c1ccccc1F`, in data set [4], the Activity came to 0.2%.

For `O=C(NCCCCNC(=O)c1c(Cl)cccc1Cl)c1c(Cl)cccc1Cl`, in data set [4], the Activity stood at 4%.

In the case of `O=C(NCCSc1ccccc1)c1ccccc1Cl`, the Activity in data set [4] was -4.4%.

As to `CC(C)(CNC(=O)c1c(Cl)cccc1Cl)SCc1ccc(F)cc1`, the Activity in data set [4] is 37%.

Take `O=C(NCc1ccccc1)c1c(F)cccc1Cl`: the Activity in data set [4] is 3.8%.

As to `CCN(CC)CCCNC(=O)c1c(Cl)cccc1Cl`, the Activity in data set [4] was 5.1%.

On to `O=C(NCCSCc1cccc(Cl)c1)c1ccc(F)cc1`, for which the Activity in data set [4] worked out at 6.4%.

As to `CN(C)CCNC(=O)c1c(Cl)cccc1Cl`, the Activity in data set [4] worked out at 6.6%.

With `O=C(NCCSCc1ccc(Cl)c(Cl)c1)c1ccc(Cl)cc1Cl`, the Activity in data set [4] is 4.3%.

Regarding `CN(C)CCCNC(=O)c1c(Cl)cccc1Cl`, in data set [4], the Activity was 15.8%.

Turning to `O=C(NCCSCc1ccc(F)cc1)c1c(F)cccc1Cl`, the Activity in data set [4] stood at 27.3%.

For the molecule `O=C(NCCSCc1ccc(Cl)c(Cl)c1)c1ccccc1Cl`, in data set [4], the Activity amounted to 0.7%.

Regarding `O=C(NCCSCc1ccc(Cl)cc1)c1ccccc1Cl`, the Activity in data set [4] is -12%.
